Results taken from publication PMC11371828 (Nature Communications, 2024).
“Also recorded” adds a separate entry of the source. Where no end group is shown, it is not given here. MBP = maltose binding protein (fused N-terminally to the peptide)

B4: IKKβ(1-669) EE, 6xHis tag removed (enzyme, human, UniProt O14920 1-669, looked up)
chain: MSWSPSLTTQTCGAWEMKERLGTGGFGNVIRWHNQETGEQIAIKQCRQELSPRNRERWCLEIQIMRRLTHPNVVAARDVPEGMQNLAPNDLPLLAMEYCQGGDLRKYLNQFENCCGLREGAILTLLSDIASALRYLHENRIIHRDLKPENIVLQQGEQRLIHKIIDLGYAKELDQGELCTEFVGTLQYLAPELLEQQKYTVTVDYWSFGTLAFECITGFRPFLPNWQPVQWHSKVRQKSEVDIVVSEDLNGTVKFSSSLPYPNNLNSVLAERLEKWLQLMLMWHPRQRGTDPTYGPNGCFKALDDILNLKLVHILNMVTGTIHTYPVTEDESLQSLKARIQQDTGIPEEDQELLQEAGLALIPDKPATQCISDGKLNEGHTLDMDLVFLFDNSKITYETQISPRPQPESVSCILQEPKRNLAFFQLRKVWGQVWHSIQTLKEDCNRLQQGQRAAMMNLLRNNSCLSKMKNSMASMSQQLKAKLDFFKTSIQIDLEKYSEQTEFGITSDKLLLAWREMEQAVELCGRENEVKLLVERMMALQTDIVDLQRSPMGRKQGGTLDDLEEQARELYRRLREKPRDQRTEGDSQEMVRLLLQAIQSFEKKVRVIYTQLSKTVVCKQKALELLPKVEEVVSLMNEDEKTVVRLQEKRQKELWNLLKIACSKVRGPV

Key:
[1] = tested on: IKKα/β heterodimer (6xHis-IKKβ(1-669) EE, Strep-IKKα(10-667) EE); assay: MBP-pulldown with purified IKKα/β heterodimer; assay type: binding; settings: MBP-IκBα pep(s) vs MBP negative control, Coomassie
Procedure, shortened: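 Heterodimer co-expressed in Sf21 insect cells, purified on Strep-Tactin then Ni-NTA, pre-incubated with 1 mM ATP, MgCl2, β-glycerophosphate, NaF and orthovanadate for 1 h on ice, then gel-filtered in Tris pH 8.0 buffer. MBP-fusion baits expressed in E. coli BL21(DE3), captured on amylose resin. Binding in 20 mM Tris pH 8.0, 150 mM NaCl, 2 mM DTT. Bound proteins Coomassie-stained.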

[2] = target: T1, IKKα(10-667) EE homodimer (Homo sapiens, UniProt O15111, S176E/S180E); assay: ITC of synthetic YDDΦxΦ peptides with IKKα homodimer; assay type: binding; settings: for ITC binding to IKKα, in words: 25 °C, titration of the IKKα homodimer with synthetic peptide
T1 sequence (O15111 10-667 S176E/S180E): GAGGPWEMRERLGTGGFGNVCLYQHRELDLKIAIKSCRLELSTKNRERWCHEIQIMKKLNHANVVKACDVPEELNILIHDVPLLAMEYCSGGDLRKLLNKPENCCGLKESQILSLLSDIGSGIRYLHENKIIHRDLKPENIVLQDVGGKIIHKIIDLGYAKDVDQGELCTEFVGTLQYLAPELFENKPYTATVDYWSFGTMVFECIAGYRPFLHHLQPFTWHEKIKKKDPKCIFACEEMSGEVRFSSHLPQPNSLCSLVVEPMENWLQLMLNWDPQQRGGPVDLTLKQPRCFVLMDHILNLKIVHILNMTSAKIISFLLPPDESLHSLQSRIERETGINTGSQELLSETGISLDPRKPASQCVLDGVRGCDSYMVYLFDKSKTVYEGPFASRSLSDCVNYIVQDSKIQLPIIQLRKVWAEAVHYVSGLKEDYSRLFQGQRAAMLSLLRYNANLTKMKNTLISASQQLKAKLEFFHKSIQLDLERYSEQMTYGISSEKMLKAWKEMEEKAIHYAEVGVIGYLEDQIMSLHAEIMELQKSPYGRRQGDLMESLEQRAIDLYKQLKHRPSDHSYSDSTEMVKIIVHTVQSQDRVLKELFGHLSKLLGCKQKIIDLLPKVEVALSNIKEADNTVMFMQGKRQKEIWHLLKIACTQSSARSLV
Procedure, shortened: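 IKKα(10-667) EE was expressed in Sf21 insect cells and purified by Ni-NTA affinity. It was then dialyzed overnight at 4 °C against ITC buffer (20 mM HEPES pH 8.0, 150 mM NaCl, 1 mM TCEP), which was used for all titrations unless otherwise stated.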

6xHis-IKKβ(1-669) EE [3] = target: T2, 6xHis-IKKβ(1-669) EE (human, UniProt O14920 1-669, S177E | S181E); assay: pull-down
T2 sequence (looked up): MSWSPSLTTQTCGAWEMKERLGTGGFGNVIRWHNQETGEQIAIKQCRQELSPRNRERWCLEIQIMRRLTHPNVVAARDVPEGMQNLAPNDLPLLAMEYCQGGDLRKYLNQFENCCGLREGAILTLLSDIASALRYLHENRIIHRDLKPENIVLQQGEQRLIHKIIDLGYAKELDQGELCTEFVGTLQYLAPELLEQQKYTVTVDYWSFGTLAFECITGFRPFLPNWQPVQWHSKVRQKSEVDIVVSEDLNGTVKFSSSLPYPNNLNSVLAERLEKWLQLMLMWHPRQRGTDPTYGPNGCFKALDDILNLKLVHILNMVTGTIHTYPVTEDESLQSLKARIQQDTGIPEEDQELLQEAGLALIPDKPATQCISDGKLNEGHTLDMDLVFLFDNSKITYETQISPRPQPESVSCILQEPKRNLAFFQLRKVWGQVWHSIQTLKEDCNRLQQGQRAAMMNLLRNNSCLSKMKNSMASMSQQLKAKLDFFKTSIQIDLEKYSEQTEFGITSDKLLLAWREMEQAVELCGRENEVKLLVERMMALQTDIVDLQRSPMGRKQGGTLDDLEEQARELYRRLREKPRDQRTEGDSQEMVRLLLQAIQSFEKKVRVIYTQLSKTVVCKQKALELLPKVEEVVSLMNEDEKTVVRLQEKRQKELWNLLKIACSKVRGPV

[4] = tested on: MEF cells KO for IκBα, IκBβ, IκBε; assay: In cellulo degradation of retro-transduced IκBα proteins after TNFα; assay type: cell-based, mouse; settings: retro-transduced IκBα constructs, TNFα 20 ng/ml, compared with wt IκBα
Procedure, shortened: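 Retroviruses came from Phoenix-eco cells (5 × 10^6) transfected with 6 μg pBABE-IκBα plasmid; empty vector was the control. Medium was changed at 6 h and the virus-containing medium collected at 48 h, filtered, and used to infect the MEFs.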

6xHis-IKKβ(1-669) EE [5] = target: T2, 6xHis-IKKβ(1-669) EE; assay: pull-down; remark: listed apart in the source
[6] = target: T3, IKKα(10-667) EE, 6xHis tag removed (UniProt O15111 10-667, S176E | S180E); assay: ITC
T3 sequence (looked up): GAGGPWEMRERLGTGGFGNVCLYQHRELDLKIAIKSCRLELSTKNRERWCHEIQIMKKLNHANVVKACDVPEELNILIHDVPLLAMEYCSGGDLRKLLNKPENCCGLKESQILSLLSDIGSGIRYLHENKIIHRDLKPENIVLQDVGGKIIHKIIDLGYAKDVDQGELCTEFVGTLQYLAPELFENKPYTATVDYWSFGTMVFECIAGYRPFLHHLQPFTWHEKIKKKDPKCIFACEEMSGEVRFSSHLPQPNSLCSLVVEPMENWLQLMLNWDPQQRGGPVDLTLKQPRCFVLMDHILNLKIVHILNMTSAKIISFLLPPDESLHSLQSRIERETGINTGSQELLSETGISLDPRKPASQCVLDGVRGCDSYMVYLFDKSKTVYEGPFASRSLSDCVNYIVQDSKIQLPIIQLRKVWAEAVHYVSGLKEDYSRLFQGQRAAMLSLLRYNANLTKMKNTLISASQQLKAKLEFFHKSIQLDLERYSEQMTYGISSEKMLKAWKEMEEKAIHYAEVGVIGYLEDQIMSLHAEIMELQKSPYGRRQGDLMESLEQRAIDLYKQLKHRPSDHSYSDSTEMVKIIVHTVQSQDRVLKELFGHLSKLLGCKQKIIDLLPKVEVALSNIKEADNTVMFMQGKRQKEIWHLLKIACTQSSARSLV

[7] = target: B4; assay: ITC
crystal structure = target: the molecule itself; assay: crystal structure
6xHis-IKKβ(1-669) EE [8] = target: T2, 6xHis-IKKβ(1-669) EE; assay: cross-linking

For “IκBα pep(s): 17 amino acid peptide, residues 301-317 of IκBα, fused to MBP ({MBP}-DELPYDDCVFGGQRLTL)”, the “binding of the IKKα/β heterodimer in MBP-pulldown, in words” value [1] was “specifically binds”.

With EFTEDELPpYDDLVFGGQRLTL [pY-IκBα pep] the “ITC binding to IKKα, in words” value [2] was “too weak to allow for accurate thermodynamic analysis; also recorded: absence of interaction”.

“EFTEDELPYDDLVFGGQRLTL-NH2 [IκBα pep C308L]” showed a Kd [2] of 0.42 µM.

For LSSANSLYDDIECFLMELEQPA [IRF7 pep], the “ITC binding to IKKα, in words” value [2] was “too weak to allow for accurate thermodynamic analysis; also recorded: binds with weak affinity to IKKα”.

B1: MBP-IκBα full length (natural protein, human, UniProt P25963 1-317, looked up)
chain: MFQAAERPQEWAMEGPRDGLKKERLLDDRHDSGLDSMKDEEYEQMVKELQEIRLEPQEVPRGSEPWKQQLTEDGDSFLHLAIIHEEKALTMEVIRQVKGDLAFLNFQNNLQQTPLHLAVITNQPEIAEALLGAGCDPELRDFRGNTPLHLACEQGCLASVGVLTQSCTTPHLHSILKATNYNGHTCLHLASIHGYLGIVELLVSLGADVNAQEPCNGRTALHLAVDLQNPDLVSLLLKCGADVNRVTYQGYSPYQLTWGRPSTRIQQQLGQLTLENLQMLPESEDEESYDTESEFTEFTEDELPYDDCVFGGQRLTL
B1: binds (6xHis-IKKβ(1-669) EE [3]).

B2: IkBa C308F (protein, UniProt P25963 1-317, looked up, variant C308F)
NF-kappa-B inhibitor alpha: MFQAAERPQEWAMEGPRDGLKKERLLDDRHDSGLDSMKDEEYEQMVKELQEIRLEPQEVPRGSEPWKQQLTEDGDSFLHLAIIHEEKALTMEVIRQVKGDLAFLNFQNNLQQTPLHLAVITNQPEIAEALLGAGCDPELRDFRGNTPLHLACEQGCLASVGVLTQSCTTPHLHSILKATNYNGHTCLHLASIHGYLGIVELLVSLGADVNAQEPCNGRTALHLAVDLQNPDLVSLLLKCGADVNRVTYQGYSPYQLTWGRPSTRIQQQLGQLTLENLQMLPESEDEESYDTESEFTEFTEDELPYDDFVFGGQRLTL
With B2 the “IκBα degradation after TNFα stimulation, in words” value [4] was “slightly faster compared to that of the wt IκBα protein”.

DELPYDDFVFGGQRLTL (peptide, UniProt P25963 301-317, looked up) [MBP-IκBα pep(s) C308F]: binds (6xHis-IKKβ(1-669) EE [5]).

B3: MBP-IκBα(73-317) (domain or fragment, human, UniProt P25963 73-317, looked up)
chain: DGDSFLHLAIIHEEKALTMEVIRQVKGDLAFLNFQNNLQQTPLHLAVITNQPEIAEALLGAGCDPELRDFRGNTPLHLACEQGCLASVGVLTQSCTTPHLHSILKATNYNGHTCLHLASIHGYLGIVELLVSLGADVNAQEPCNGRTALHLAVDLQNPDLVSLLLKCGADVNRVTYQGYSPYQLTWGRPSTRIQQQLGQLTLENLQMLPESEDEESYDTESEFTEFTEDELPYDDCVFGGQRLTL
B3: binds (6xHis-IKKβ(1-669) EE [5]).

DELPYDDLVFGGQRLTL (peptide, UniProt P25963 301-317, looked up) [MBP-IκBα pep(s) C308L]: binds (6xHis-IKKβ(1-669) EE [5]).

For EFTEDELPYDDCVFGGQRLTL [IκBα pep (synthetic, residues 297-317 of IκBα)], the Kd [6] was 7.7 µM, the dH [6] was -14.2 kcal/mol and the “stoichiometry N” value [6] was 0.63. The Kd [7] was 40 µM, the dH [7] was -16.3 kcal/mol and the “stoichiometry N” value [7] was 0.63.

With EFTEDELPYDDLVFGGQRLTL-NH2 [C308L IκBα pep (synthetic)] the Kd [7] was 2.4 µM, the dH [7] was -11.5 kcal/mol and the “stoichiometry N” value [7] was 0.66.

B4: binds (crystal structure).

EFTEDELPYDDLVFGGQKLTL-NH2 [C308L/R314K IκBα pep (synthetic)]: binds (6xHis-IKKβ(1-669) EE [8]).

GLDGIIEYDDFKLNSSIVEPKE [p100 pep (synthetic, residues 8-29 of p100)] was tested, and the Kd [6] was roughly 12 µM, the dH [6] was roughly -13.4 kcal/mol and the “stoichiometry N” value [6] was 0.6.
